Here are results for 3 compounds from PMC10472104 (Clinical Cancer Research, 2023).

“Also recorded” adds a separate entry of the source.

Holding throughout (format): cell-based, human
Assay [1] deals with γH2AX in CHLA10 cells. Briefly: γH2AX expression by Western blotting. The conditions noted are these: CHLA10, 24 hours.
Assay [2] concerns γH2AX in TC32 cells. The assay can be described thus: γH2AX expression by Western blotting. As to conditions: TC32, 24 hours. In outline:
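Cells grown to 70–80% confluency in six-well plates, settled overnight, serum-starved 24 h, then given DMSO or increasing concentrations of test compound for 24 h. Lysates were transferred to nitrocellulose and blocked. Blots were probed overnight at 4°C with rabbit anti-phospho-H2AX (Ser139) and anti-total H2AX, then 1 h at room temperature with IRDye800CW anti-rabbit, and scanned on an Odyssey imager.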

Assay [3] relates to γH2AX foci in CHLA10 cells. Briefly: γH2AX foci by immunofluorescence and confocal microscopy. As to conditions: CHLA10, increasing doses, 24 hours. Put shortly:
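Cells were fixed in 4% paraformaldehyde 30 min at room temperature and permeabilized with 0.5% Triton-X. They were probed overnight at 4°C with rabbit anti-phospho-H2AX (Ser139), then Alexa Fluor 488 anti-rabbit, and DAPI-mounted. Foci were counted from confocal images.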

The subject of assay [4] is TC32 and CHLA10 spheroids. Briefly: 3D spheroid assays, comparison across both models. The conditions noted are these: 4 days.
Assay [5] has as its system TC32 cells. Briefly: Cell-cycle analysis. The conditions noted are these: TC32 (Fig. 3A).
Assay [6] deals with CHLA10 cells. The assay can be described thus: Cell-cycle analysis. The conditions noted are these: CHLA10 (Fig. 3B).

As to `O=C(c1cc(Cc2n[nH]c(=O)c3ccccc23)ccc1F)N1CCN(C(=O)C2CC2)CC1` [olaparib], the “γH2AX expression with increasing doses” value in assay [1] and in assay [2] was “induced γH2AX expression in a dose-dependent manner” each time. For the same compound, the γH2AX foci formation result in assay [3] is on record as “dose-dependent γH2AX foci formation”.

`Cn1ncnc1[C@H]1c2n[nH]c(=O)c3cc(F)cc(c23)N[C@@H]1c1ccc(F)cc1` [talazoparib]: the “spheroid activity compared with kt-3283” value in assay [4] is listed as “equivalent activity; also recorded: equivalent efficacy”.

As to `O=C(CCCCCCC(=O)Nc1ccccc1)NO` [vorinostat], the “γH2AX expression with increasing doses” value in assay [1] and in assay [2] was “induced γH2AX expression in a dose-dependent manner” in each case. For the same compound, the γH2AX foci formation entry in assay [3] is “milder DNA damage foci formation”. Moreover, the cell-cycle arrest induced entry in assay [5] and in assay [6] was “G0/G1 cell-cycle arrest” throughout.
